Paper PMC10993246 (ACS Omega, 2024)
Residues, ends and D or L forms follow the SMILES beside them.

Legend:
[1] = ref 43 (Futaki et al.); cited from earlier work
L929 cells = assay: Cell proliferation / cytotoxicity MTT assay; type: cell-based; conditions: 48 h; for toxicity toward the cells: L929 cells, 10, 25, 50 and 100 μM, IC50 values could not be calculated
Summary of the method: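 L929 cells were seeded at 0.5 × 10^4 cells per well and held 24 h in complete medium. Fluorescein-labelled and unlabelled test peptides were then added at 10, 25, 50 and 100 μM for 48 h. MTT was applied for 4 h at 37 °C in the dark, formazan was dissolved in DMSO, and A570 was read. % viability = treated/untreated absorbance; mean ± SD; two-way ANOVA.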

3T3 cells = assay: Membrane penetrability, fixed cells, fluorescence and confocal microscopy; type: cell-based, mouse; conditions: fixed 3T3 cells, 50 μM in PBS, 6 h, 4 °C, confocal microscopy
[2] = system: mouse fibroblast 3T3 cells; conditions: cell fixation conditions, ref 36 (Rhee et al.); cited from earlier work

Tat-(48–60): CPP reported by Futaki et al. (GRKKRRQRRRAHQ; UniProt P04608 48-60, looked up, fragment)
localization of CPPs [1]: in both the cytoplasm and nucleus

GRRRRRRRRRPPQ [R9-TAT]
localization of CPPs [1]: in both the cytoplasm and nucleus

FITC-VGSLR
cell proliferation compared to the untreated cells (L929 cells; L929 cells, 50 μM, absorbance 570 nm, p < 0.0001): higher proliferation | cell viability at 100 μM (L929 cells; L929 cells, 100 μM): reduced viability | toxicity toward the cells (L929 cells): does not show any toxicity | cellular viability at 25 and 50 μM compared to 10 μM (L929 cells; L929 cells): increased progressively | subcellular localization (3T3 cells): localization of the peptide at the nucleus was more than that in the cytoplasm

CSIPPEVKFNPFVYLI [C105Y]
localization of the fluorescent-tagged peptide [2]: enriched fluorescence signal in the nucleus in addition to being present in the cytoplasm

CC(C)C[C@H](NC(=O)[C@H](CO)NC(=O)CNC(=O)[C@@H](N)C(C)C)C(=O)N[C@@H](CCCNC(=N)N)C(=O)O [VGSLR] (H-VGSLR-OH)
toxicity toward the cells (L929 cells): did not show any significant toxicity | cellular viability at 25 and 50 μM compared to 10 μM (L929 cells; L929 cells): increased progressively
